Rin1 Abl inh = blocks binding of human Rin1 to Abl. actives 0.4% (n = 360,000). P00519+Q13671. inhibition, % at 7.35 µM. TR-FRET Rin1/Abl binding, biochemical; in the data active = inhibition above about 5%, passing the limit was not always enough
ABHD5-PLIN5 inh = blocks binding of human ABHD5 to perilipin-5 | Q00G26+Q8WTS1 | Split G. princeps luciferase complementation, luminescence, 4 h | inhibition, % at 4 µM | actives 0.78% (n = 360,000) | AID 602281;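 active = inhibition above the mean inhibition across every tested compound plus 3 SD, cut at about 22% in these data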;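 note: 0% = DMSO only wells and the 100% control is not disclosed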
Rpn11 inh = Rpn11 (human) deubiquitinase inhibition | actives 0.59% (n = 360,000) | O00487 | AID 588493 | human 26S proteasome, Ub4-pepOG fluorescence polarization; 20S core pre-blocked with epoxomicin | inhibition, % at 20 µM;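 active = inhibition at 20 µM, scaled to each plate's controls, above about 33%, limit read from the data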
NadD block = inhibitors of Staphylococcus aureus NadD | actives 0.78% (n = 360,000) | inhibition, % at 20 µM | purified NadD enzyme, colorimetric absorbance read-out; in the data active = inhibition above about 26%
Xi reactivation = X-chromosome reactivation activator | XiGFP mouse fibroblasts, % GFP-positive cells imaging, 3 d; cells co-treated with 5-aza-dC sensitizer; scaled so ellipticine positive control = 100% | activation, % at 7.58 µM | AID 743238 | actives 0.055% (n = 360,000);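 active = mean normalized replicate activation at least 10% and every replicate at or above 10%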;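 note: 0% = median of on-plate neutral control wells and 100% = ellipticine 6 µM median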
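System: SV40-immortalized XiGFP fibroblast cells, line 68-5-11 / Incubation: 3-day compound exposure, then 15 min fixation at room temperature / Compound: single concentration per compound, delivered by pin transfer / Buffer or medium: DMEM plus 5-aza-dC sensitizer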
Rpn11 confirm = confirmation of human proteasome Rpn11 inhibitors | shares compounds with Rpn11 inh | purified human 26S proteasome, Ub4-pepOG fluorescence polarization; proteasome pretreated with epoxomicin | inhibition, % at 20 µM | actives 29% (n = 1,900) | AID 602318
MMP-2 counter = blocks human MMP-2, flagging nonselective RPN11 hits; recombinant MMP-2, FRET peptide cleavage fluorescence; shares compounds with Rpn11 inh; inhibition, % at 20 µM; actives 4% (n = 1,900);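 note: human MMP-2 activated beforehand with APMA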
Thrombin inh = blocks bovine thrombin, flagging nonselective RPN11 hits; shares compounds with Rpn11 inh; bovine thrombin cleavage of Ub4-pepOG, fluorescence polarization; inhibition, % at 20 µM; actives 13% (n = 1,900);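 active = mean inhibition at least 40% at 20 µM, or signal 3 deviations below plate average, so some actives read negative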;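 note: plate controls were thrombin with DMSO for no effect and buffer wells lacking thrombin for full effect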
Active calls of the source: *; · = no result shown; + = active, no number. Hits are enriched below; roughly 1.9% of the tested compounds scored in any of these assays. Cut-off read from the data, not from the text of the source, unless noted: active = inhibition above about 40%; inactive = the rest.

SMILES | Rin1 Abl inh | ABHD5-PLIN5 inh | Rpn11 inh | NadD block | Xi reactivation | others
O=C(COc1ccc(/C=N/NC(=O)c2cc3ccccc3o2)cc1Cl)Nc1ccccc1 | 2 | 5 | + | -2 | · | Rpn11 confirm=0;MMP-2 counter=-62;Thrombin inh=-12
CN1/C(=C/C(=S)NC(=O)C2CCC2)C(C)(C)c2ccccc21 | -5 | -2 | 54* | 4 | 0 | Rpn11 confirm=-12;MMP-2 counter=21;Thrombin inh=-6
CCC(C)C(=O)Nc1nc(C)c(-c2csc(Nc3ccc(Cl)cc3)n2)s1 (stereo not drawn) | -3 | -9 | 39* | 19 | 0 | Rpn11 confirm=20;MMP-2 counter=14;Thrombin inh=-6
Cc1ccc(S(=O)(=O)N(C)C[C@@H]2OCCCC[C@H](C)Oc3ccc(NS(=O)(=O)c4ccccc4)cc3C(=O)N([C@H](C)CO)C[C@H]2C)cc1 | · | · | · | · | 0
CC(=O)C1=C(C)NC(SCC(=O)c2ccc(Cl)cc2Cl)=C(C#N)C1c1ccco1 (stereo not drawn) | 4 | 6 | 50* | 5 | · | Rpn11 confirm=13;MMP-2 counter=-10;Thrombin inh=15
CNC[C@@H]1Oc2cc(C#Cc3ccccn3)ccc2S(=O)(=O)N([C@H](C)CO)C[C@H]1C | · | · | · | · | 0
O=C(O)CCc1ccc(-c2ccccc2)n1CC1CCCO1 (stereo not drawn) | 3 | 8 | 55* | 3 | · | Rpn11 confirm=12;MMP-2 counter=-26;Thrombin inh=6
COc1cc(C2Nc3cccc4cccc(c34)N2)cc(OC)c1OC(C)=O | 2 | 2 | -21 | 43* | ·
C[C@H]1CN(C)C(=O)c2ccccc2O[C@@H]1CN(C)S(C)(=O)=O | · | · | · | · | 0
O=C(C[C@H]1C[C@H](C(=O)N2CCCCC2)[C@@]2(CCc3ccccc3)c3[nH]c4cc(-c5ccco5)ccc4c3CCN2C1=O)NCCN1CCOCC1 | -4 | 15 | 43* | 9 | 0 | Rpn11 confirm=1;MMP-2 counter=3;Thrombin inh=-2
Cc1cc(N2CCCC2)ccc1/C=N/n1cnnc1 | 2 | 2 | 47* | 13 | · | Rpn11 confirm=-23;MMP-2 counter=-59;Thrombin inh=-12
COc1ccc(NC(=O)N(C)C[C@@H]2OCCCC[C@@H](C)Oc3ccc(NS(=O)(=O)c4ccc(F)cc4)cc3C(=O)N([C@H](C)CO)C[C@@H]2C)cc1 | · | · | · | · | 0
O=C(c1cc(COc2ccc(F)cc2Cl)on1)N1CCCCC1c1cccnc1 (stereo not drawn) | 6 | 13 | 0 | -1 | 0
COc1ccc(CN(C)C[C@@H]2Oc3ccc(NC(=O)Nc4c(C)noc4C)cc3C(=O)N([C@@H](C)CO)C[C@H]2C)cc1 | · | · | · | · | -1
COc1ccccc1Nc1nc(-c2sc(NC(=O)C(C)(C)C)nc2C)cs1 | -1 | -34 | 33 | 14 | 0
CCC(=O)N1[C@H](CO)[C@@H](c2ccccc2)C12CN(Cc1nccs1)C2 | · | · | · | · | 0
CCN(CC)S(=O)(=O)c1ccc(N2CCN(S(=O)(=O)c3ccccc3)CC2)nc1 | 1 | 6 | 4 | 2 | 0
COc1cccc(S(=O)(=O)N[C@@H]2CC[C@@H](CCn3cc(-c4ccccn4)nn3)O[C@H]2CO)c1 | · | · | · | · | 0
COc1ccc2c3c([nH]c2c1)[C@H](CO)N(C(=O)c1ccc(F)cc1)CC31CN(Cc2cccnc2)C1 | · | · | · | · | 0
Cc1ccc(S(=O)(=O)Nc2ccc3c(c2)C(=O)N([C@H](C)CO)C[C@H](C)[C@H](CN(C)S(=O)(=O)c2ccc(C)cc2)O3)cc1 | · | · | · | · | 0
COc1ccc2c3c([nH]c2c1)[C@@H](CO)N(C(=O)NC1CCCC1)CC31CCN(C(=O)Nc2cccc(F)c2)CC1 | · | · | · | · | 0
N#C[C@@H]1[C@H](c2ccccc2-c2cccc(F)c2)[C@H](CO)N1C(=O)C1CCCC1 | · | · | · | · | 0
Nc1c(C(=O)NCc2ccc3c(c2)OCO3)c2nc3ccccc3nc2n1CCCN1CCOCC1 | -4 | 13 | 51* | -7 | · | Rpn11 confirm=25;MMP-2 counter=-26;Thrombin inh=-5
COCC(=O)N1C[C@H](C)[C@H](OC)CN(C)C(=O)c2ccc(NC(=O)Nc3ccccc3)cc2OC[C@H]1C | · | · | · | · | 0
CN1CCN(c2ccc(-c3cc(NC=O)c4ncc(-c5ccc(F)c(Cl)c5)n4c3)cc2)CC1 | -4 | 9 | 48* | 19 | 0 | Rpn11 confirm=27;MMP-2 counter=-8;Thrombin inh=14
Cc1cc(/C=C2\SC(=S)NC2=O)c(C)[nH]1 | 6 | 3 | 84* | 3 | 0 | Rpn11 confirm=45*;MMP-2 counter=17;Thrombin inh=38
CCOc1ccccc1CNC(=O)C1CCCN(c2nnc(C)c3c(C)n(-c4ccccc4)nc23)C1 (stereo not drawn) | 1 | 16 | 41* | 3 | 0 | Rpn11 confirm=25;MMP-2 counter=-29;Thrombin inh=2
O=C(N/N=C/c1ccc(Br)cc1)c1ccc(NC(=O)c2ccccc2)cc1 | -1 | -1 | 140* | 15 | 0 | Rpn11 confirm=-1;MMP-2 counter=-24;Thrombin inh=-10
CCC(=O)N1CC2(CCN(Cc3cncnc3)CC2)c2c([nH]c3cc(OC)ccc23)[C@@H]1CO | · | · | · | · | 0

Compound activity: PubChem BioAssay, several laboratories
